Among the data in ChEMBL document CHEMBL4130601, “Oxygenated N-Acyl Alanine Methyl Esters (NAMEs) from the Marine Bacterium Roseovarius tolerans EL-164” (2018) are inhibition, Activity and MIC values, retold here.

Converted amounts (≈) assume the structure as drawn. The source made the active and inactive calls. No cut-off for these calls is given here.

The subject of experiment [1] is Pseudomonas putida. As to the kind of experiment: Inhibition of N-acyl-homoserinlactone-related quorum sensing activity in Pseudomonas putida F117 at 5 uM measured up to 5.5 hrs by fluorescence assay. An outline of the steps: (§1)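 The sensor strain P. putida F117 (pKRC12) was grown overnight in Luria−Bertani medium with gentamycin (20 μg/mL) at 30 °C, shaking at 160 rpm. Test samples were added at different concentrations.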

In experiment [2] the test system is Pseudomonas putida. As to the kind of experiment: Induction of N-acyl-homoserinlactone-related quorum sensing activity in Pseudomonas putida F117 measured up to 5.5 hrs by fluorescence assay. An outline of the steps: as §1
The test system of another experiment is Staphylococcus aureus. As to the kind of experiment: Antibacterial activity against Staphylococcus aureus Newman after 16 to 20 hrs by microdilution method. It is filed as functional. An outline of the steps:
(§2)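 Samples were serially diluted from 2 mg/mL stocks and the cells added. Growth was 16−20 h at the optimal temperature (30 or 37 °C). MIC was taken as the lowest concentration with no visible growth.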
Background: In broth dilution the organism is exposed to a series of concentrations in liquid medium.

In a further experiment the test system is Escherichia coli. The experiment in a line: Antibacterial activity against TolC-deficient Escherichia coli after 16 to 20 hrs by microdilution method. It is filed as functional. An outline of the steps: as §2
In a further experiment the test system is Mucor hiemalis. The experiment in a line: Antibacterial activity against Mucor hiemalis DSM 2656 after 16 to 20 hrs by microdilution method. It is filed as functional. An outline of the steps:
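The fungus, in mid-log phase, was diluted to about 5 × 10⁵ to 5 × 10⁶ cfu/mL final in Myc medium (1% phytone peptone, 1% glucose, 50 mM HEPES, pH 7.0). Samples were serially diluted from 2 mg/mL stocks. Growth was 16−20 h at 30 or 37 °C. MIC was taken as the lowest concentration with no visible growth.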

The subject of another experiment is Micrococcus luteus. As to the kind of experiment: Antibacterial activity against Micrococcus luteus DSM 1790 after 16 to 20 hrs by microdilution method. In kind it is functional. In a few lines:
as §2

Another experiment has as its system Staphylococcus carnosus. The experiment in a line: Antibacterial activity against Staphylococcus carnosus DSM 20501 after 16 to 20 hrs by microdilution method. It is filed as functional. An outline of the steps: as §2
The next experiment deals with Bacillus subtilis. The experiment in a line: Antibacterial activity against Bacillus subtilis DSM 10 after 16 to 20 hrs by microdilution method. In kind it is functional. In a few lines:
as §2

Turning to `CCCCCC/C=C\CCCCCCCC(=O)N[C@@H](C)C(=O)OC`, in the experiment with Pseudomonas putida [1], the inhibition entry was “inactive”. Also, the result in the experiment with Pseudomonas putida [2] was inactive.

Broadly, the MIC is the lowest concentration that inhibits growth of the organism. Read a low MIC as greater potency. As for `COC(=O)[C@H](C)NC(=O)CCCCCCC/C=C\CCCCCCO`, in the experiment on Pseudomonas putida [1], the inhibition result is “inactive”. Besides, the minimal inhibitory concentration (MIC) against Staphylococcus aureus was 32 to 64 µg/mL (≈ 90 to 180 µM); against Escherichia coli it was 8 to 16 µg/mL (≈ 22.5 to 45 µM); against Mucor hiemalis it was 32 to 64 µg/mL (≈ 90 to 180 µM); against Micrococcus luteus, 32 to 64 µg/mL (≈ 90 to 180 µM). Besides, the result in the experiment with Pseudomonas putida [2] was inactive.

Regarding `CCCCCC/C=C\CCCCCC(O)CC(=O)N[C@@H](C)C(=O)OC` (stereo partly specified), the MIC against Staphylococcus carnosus came to 16 µg/mL (≈ 45 µM); in the experiment with Bacillus subtilis, 128 µg/mL (≈ 360 µM); against Escherichia coli, 16 µg/mL (≈ 45 µM); against Micrococcus luteus it was 8 µg/mL (≈ 22.5 µM).

For the compound `CCCCCC/C=C\CCCCCC(=O)CC(=O)N[C@@H](C)C(=O)OC`, the MIC in the experiment on Staphylococcus carnosus is 8 µg/mL (≈ 22.6 µM); with Bacillus subtilis, 16 µg/mL (≈ 45.3 µM); in the experiment on Escherichia coli, 16 µg/mL (≈ 45.3 µM); in the experiment on Micrococcus luteus, 16 µg/mL (≈ 45.3 µM).
